Measured values as given in publication PMC4424118 (Nature structural & molecular biology, 2015).

How the values were obtained:
[1] = biological target: NTSR2 neurotensin receptor (Homo sapiens, UniProt O95665); assay: TANGO β-arrestin recruitment assay, NTSR2; format: cell-based; conditions: for agonist activity at NTSR2 neurotensin receptors: TANGO, agonist mode
[2] = biological target: MLNR motilin receptor TANGO construct; assay: TANGO
MRGPRX2 [3] = biological target: T1, MRGPRX2 (Homo sapiens, UniProt Q96LB1); assay: TANGO β-arrestin recruitment assay, MRGPRX2; format: cell-based; conditions: NCC-1 screen, confirmed in concentration-response studies
T1 sequence (Q96LB1 1-330): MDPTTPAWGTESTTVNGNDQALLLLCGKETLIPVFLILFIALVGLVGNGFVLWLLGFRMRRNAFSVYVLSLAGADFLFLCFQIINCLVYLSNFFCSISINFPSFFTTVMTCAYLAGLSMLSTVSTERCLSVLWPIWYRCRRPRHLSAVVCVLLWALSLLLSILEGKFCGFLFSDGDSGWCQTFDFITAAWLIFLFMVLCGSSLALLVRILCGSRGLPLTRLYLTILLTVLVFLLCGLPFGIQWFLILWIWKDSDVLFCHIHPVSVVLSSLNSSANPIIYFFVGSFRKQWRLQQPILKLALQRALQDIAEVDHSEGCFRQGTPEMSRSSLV

MRGPRX4 [4] = biological target: T2, MRGPRX4 (Homo sapiens, UniProt Q96LA9); assay: cAMP; format: cell-based; conditions: Gs assay, HEK293T cells
MRGPRX4 orphan GPCR = MRGPRX4 orphan GPCR (Homo sapiens, UniProt Q96LA9); assay: TANGO β-arrestin recruitment assay, MRGPRX4; format: cell-based; conditions: initial NCC-1 screen
MRGPRX4 [5] = biological target: T2, MRGPRX4; assay: cAMP; format: cell-based; conditions: Gi assay, MRGPRX4-expressing cells
MRGPRX2 [6] = biological target: T1, MRGPRX2; assay: cAMP; format: cell-based; conditions: Gs assay, HEK293T cells
[7] = system: 91 orphan and poorly annotated GPCRs; assay: TANGO screen of the NCC-1 library; format: cell-based, human
MRGPRX1 [8] = biological target: T3, MRGPRX1 (Homo sapiens, UniProt Q96LB2); assay: cAMP; format: cell-based; conditions: Gs assay, HEK293T cells
MRGPRX3 = MRGPRX3 (Homo sapiens, UniProt Q96LB0); assay: cAMP; format: cell-based; conditions: Gs assay, HEK293T cells
MRGPRX4 [9] = biological target: T2, MRGPRX4; assay: calcium mobilization assay, stable MRGPRX4 cell line; format: cell-based; conditions: MRGPRX4-expressing stable cells
Outline: (§1)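 Tetracycline-inducible Flp-In T-Rex HEK-T lines carried FLAG-tagged receptor in pcDNA5/FRT/TO and were kept with 15 μg/ml blasticidin and 100 μg/ml hygromycin B. Expression was induced with 1ug/ml tetracycline for 24 h. The calcium assay used 15,000 cells/well and FLIPR Calcium 4 dye (45 min 37°C, 15 min RT), with 16-point 3-fold dilutions at final 10 μM–0.003 nM. Fluorescence was read for 10 s baseline plus 120 s.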

HTR1D serotonin receptor = HTR1D serotonin receptor (Homo sapiens, UniProt P28221); assay: TANGO assay in antagonist mode, HTR1D; format: cell-based; conditions: 1 μM clozapine
HTR1A serotonin receptor = biological target: T4, HTR1A serotonin receptor (Homo sapiens, UniProt P08908); assay: TANGO assay in antagonist mode, HTR1A; format: cell-based; conditions: 1 μM clozapine
T4 sequence (P08908 1-422): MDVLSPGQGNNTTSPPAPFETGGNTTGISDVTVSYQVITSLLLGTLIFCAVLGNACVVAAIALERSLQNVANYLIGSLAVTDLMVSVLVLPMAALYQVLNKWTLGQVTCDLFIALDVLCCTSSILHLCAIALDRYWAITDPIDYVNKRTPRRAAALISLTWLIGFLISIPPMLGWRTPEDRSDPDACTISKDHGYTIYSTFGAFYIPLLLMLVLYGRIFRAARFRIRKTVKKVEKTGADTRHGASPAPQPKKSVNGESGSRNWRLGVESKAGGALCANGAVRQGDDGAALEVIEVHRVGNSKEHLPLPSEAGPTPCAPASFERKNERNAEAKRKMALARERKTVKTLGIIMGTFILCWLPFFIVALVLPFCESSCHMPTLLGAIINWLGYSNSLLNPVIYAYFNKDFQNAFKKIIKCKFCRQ

[10] = biological target: SSTR3 somatostatin receptor (Homo sapiens, UniProt P32745); assay: PRESTO-TANGO / TANGO β-arrestin recruitment assay, SSTR3; format: cell-based
MRGPRX2 [11] = biological target: T1, MRGPRX2; assay: PI hydrolysis assay, MRGPRX2; format: cell-based
Outline: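 HEK-293T cells were transiently transfected with 10 μg receptor DNA per 15 cm dish and seeded the next day on poly-L-lysine in 1% dialyzed FBS. They were labelled 16 h with 1 μCi/well ³H-inositol in inositol-free DMEM. Concentration series were applied in quadruplicate in HBSS/24 mM NaHCO₃/11 mM glucose/15 mM LiCl, pH 7.4, for 1 h at 37°C. Cells were lysed with 50 mM formic acid, and extracts were counted by SPA beads.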

DRD4 dopamine receptor = biological target: T5, DRD4 dopamine receptor (Homo sapiens, UniProt P21917); assay: TANGO β-arrestin recruitment assay, DRD4; format: cell-based; conditions: PRESTO-TANGO screen and concentration-response (Fig. 4b)
T5 sequence (P21917 1-419): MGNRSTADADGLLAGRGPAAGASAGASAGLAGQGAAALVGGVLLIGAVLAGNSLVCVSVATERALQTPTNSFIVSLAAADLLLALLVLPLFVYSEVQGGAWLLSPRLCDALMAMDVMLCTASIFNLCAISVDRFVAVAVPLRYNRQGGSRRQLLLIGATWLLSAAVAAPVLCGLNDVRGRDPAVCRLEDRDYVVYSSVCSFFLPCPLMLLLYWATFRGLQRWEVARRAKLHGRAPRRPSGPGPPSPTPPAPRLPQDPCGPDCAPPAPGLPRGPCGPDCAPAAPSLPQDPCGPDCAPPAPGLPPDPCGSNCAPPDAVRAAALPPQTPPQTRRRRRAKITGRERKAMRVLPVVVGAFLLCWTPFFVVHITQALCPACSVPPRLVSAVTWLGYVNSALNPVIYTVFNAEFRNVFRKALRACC

DRD5 dopamine receptor = DRD5 dopamine receptor (Homo sapiens, UniProt P21918); assay: TANGO β-arrestin recruitment assay, DRD5; format: cell-based; conditions: PRESTO-TANGO screen and concentration-response (Fig. 4c)
[12] = system: 133 non-orphan, non-olfactory GPCR targets; assay: PRESTO-TANGO parallel GPCR-ome screening β-arrestin recruitment assay; format: cell-based, human; conditions: of 133 non-orphan
MRGPRX1 [13] = biological target: T3, MRGPRX1; assay: calcium mobilization assay, stable MRGPRX1 cell line; format: cell-based; conditions: MRGPRX1-expressing stable cells
Outline: as §1

[14] = biological target: T6, CX3CR1 chemokine receptor (Homo sapiens, UniProt P49238); assay: TANGO β-arrestin recruitment assay, CX3CR1; format: cell-based; conditions: n = 4
T6 sequence (P49238 1-355): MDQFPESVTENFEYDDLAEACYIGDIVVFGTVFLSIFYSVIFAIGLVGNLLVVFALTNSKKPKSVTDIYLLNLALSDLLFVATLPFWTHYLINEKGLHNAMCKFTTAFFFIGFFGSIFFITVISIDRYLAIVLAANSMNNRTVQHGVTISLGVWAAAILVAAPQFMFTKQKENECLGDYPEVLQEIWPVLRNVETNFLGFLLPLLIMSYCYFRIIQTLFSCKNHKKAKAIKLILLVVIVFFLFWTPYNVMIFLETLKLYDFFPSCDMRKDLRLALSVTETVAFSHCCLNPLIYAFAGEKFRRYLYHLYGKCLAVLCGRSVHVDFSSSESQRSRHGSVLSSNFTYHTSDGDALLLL

T2 sequence (Q96LA9 whole entry): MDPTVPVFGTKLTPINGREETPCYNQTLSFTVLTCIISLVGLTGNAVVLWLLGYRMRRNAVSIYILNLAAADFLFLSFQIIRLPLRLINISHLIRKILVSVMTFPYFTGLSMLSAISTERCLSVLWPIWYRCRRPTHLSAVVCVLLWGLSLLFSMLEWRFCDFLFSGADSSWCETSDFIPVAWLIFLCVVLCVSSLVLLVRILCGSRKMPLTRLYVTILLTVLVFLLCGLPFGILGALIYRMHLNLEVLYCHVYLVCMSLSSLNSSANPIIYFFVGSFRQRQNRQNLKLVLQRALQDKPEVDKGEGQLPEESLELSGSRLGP
Chain of NTSR2 neurotensin receptor (O95665 whole entry): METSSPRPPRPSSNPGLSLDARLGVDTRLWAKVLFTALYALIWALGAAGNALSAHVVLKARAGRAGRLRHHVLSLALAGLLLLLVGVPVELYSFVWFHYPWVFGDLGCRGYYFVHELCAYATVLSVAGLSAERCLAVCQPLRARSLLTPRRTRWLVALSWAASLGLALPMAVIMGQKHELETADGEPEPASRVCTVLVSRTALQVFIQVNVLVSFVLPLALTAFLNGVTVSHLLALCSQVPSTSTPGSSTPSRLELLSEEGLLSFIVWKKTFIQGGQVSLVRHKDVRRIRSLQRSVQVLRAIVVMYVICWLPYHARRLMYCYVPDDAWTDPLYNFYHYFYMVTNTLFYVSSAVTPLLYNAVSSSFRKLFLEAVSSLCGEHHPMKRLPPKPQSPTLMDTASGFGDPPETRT
T3 sequence (Q96LB2 whole entry): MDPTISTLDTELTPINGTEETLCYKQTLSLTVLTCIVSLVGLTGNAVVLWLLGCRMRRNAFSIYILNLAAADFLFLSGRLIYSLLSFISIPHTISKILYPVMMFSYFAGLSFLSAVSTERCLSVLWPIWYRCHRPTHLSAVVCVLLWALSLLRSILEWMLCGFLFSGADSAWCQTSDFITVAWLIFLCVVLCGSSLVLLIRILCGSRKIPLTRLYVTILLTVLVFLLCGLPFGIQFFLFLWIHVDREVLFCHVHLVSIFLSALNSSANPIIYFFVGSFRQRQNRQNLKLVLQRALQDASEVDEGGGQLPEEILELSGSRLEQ
Chain of SSTR3 somatostatin receptor (P32745 whole entry): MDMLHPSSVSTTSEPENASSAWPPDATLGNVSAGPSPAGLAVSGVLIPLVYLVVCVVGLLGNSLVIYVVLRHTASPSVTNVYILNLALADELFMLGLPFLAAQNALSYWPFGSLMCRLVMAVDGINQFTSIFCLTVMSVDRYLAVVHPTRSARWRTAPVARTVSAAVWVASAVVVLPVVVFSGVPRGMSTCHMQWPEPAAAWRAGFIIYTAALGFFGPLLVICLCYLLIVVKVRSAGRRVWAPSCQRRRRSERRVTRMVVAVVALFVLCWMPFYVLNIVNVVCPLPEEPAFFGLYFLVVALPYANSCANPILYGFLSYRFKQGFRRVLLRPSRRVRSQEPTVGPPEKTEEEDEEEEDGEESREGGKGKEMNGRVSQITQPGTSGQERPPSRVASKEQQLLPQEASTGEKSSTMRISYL
Chain of DRD5 dopamine receptor (P21918 whole entry): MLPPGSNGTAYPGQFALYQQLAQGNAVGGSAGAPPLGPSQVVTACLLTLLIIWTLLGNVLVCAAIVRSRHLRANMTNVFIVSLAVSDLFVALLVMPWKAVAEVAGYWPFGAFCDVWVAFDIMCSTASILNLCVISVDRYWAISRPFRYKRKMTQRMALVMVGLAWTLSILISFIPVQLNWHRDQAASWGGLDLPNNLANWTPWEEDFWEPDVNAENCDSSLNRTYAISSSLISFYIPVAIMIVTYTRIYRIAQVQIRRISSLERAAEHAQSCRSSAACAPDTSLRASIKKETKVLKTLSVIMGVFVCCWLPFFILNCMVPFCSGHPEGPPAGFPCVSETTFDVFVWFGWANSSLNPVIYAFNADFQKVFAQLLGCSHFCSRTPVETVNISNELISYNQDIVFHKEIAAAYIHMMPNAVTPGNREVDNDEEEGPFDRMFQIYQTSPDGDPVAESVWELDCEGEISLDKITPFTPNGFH
Chain of MLNR motilin receptor TANGO construct (O43193 whole entry): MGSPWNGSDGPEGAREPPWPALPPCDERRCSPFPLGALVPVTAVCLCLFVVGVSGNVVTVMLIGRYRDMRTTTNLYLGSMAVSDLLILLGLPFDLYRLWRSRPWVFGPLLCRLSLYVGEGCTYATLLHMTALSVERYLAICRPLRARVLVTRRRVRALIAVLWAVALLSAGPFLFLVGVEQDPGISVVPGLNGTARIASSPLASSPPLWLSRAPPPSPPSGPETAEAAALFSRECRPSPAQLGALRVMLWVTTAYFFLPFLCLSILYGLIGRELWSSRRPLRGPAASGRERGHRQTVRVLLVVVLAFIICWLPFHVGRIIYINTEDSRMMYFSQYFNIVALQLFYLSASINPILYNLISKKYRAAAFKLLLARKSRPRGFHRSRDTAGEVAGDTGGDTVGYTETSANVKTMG
Chain of MRGPRX3 (Q96LB0 whole entry): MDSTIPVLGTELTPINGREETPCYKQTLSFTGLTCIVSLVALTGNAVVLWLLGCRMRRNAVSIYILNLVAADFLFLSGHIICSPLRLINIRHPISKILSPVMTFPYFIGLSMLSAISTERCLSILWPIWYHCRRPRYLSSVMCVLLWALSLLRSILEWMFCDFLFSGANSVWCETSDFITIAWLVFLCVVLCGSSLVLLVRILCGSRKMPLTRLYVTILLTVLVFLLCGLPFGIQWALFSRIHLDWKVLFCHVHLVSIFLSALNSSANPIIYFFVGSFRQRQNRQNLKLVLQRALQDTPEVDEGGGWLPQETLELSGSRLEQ
Chain of MRGPRX4 orphan GPCR (Q96LA9 whole entry): as the sequence (Q96LA9 whole entry) above
Chain of HTR1D serotonin receptor (P28221 whole entry): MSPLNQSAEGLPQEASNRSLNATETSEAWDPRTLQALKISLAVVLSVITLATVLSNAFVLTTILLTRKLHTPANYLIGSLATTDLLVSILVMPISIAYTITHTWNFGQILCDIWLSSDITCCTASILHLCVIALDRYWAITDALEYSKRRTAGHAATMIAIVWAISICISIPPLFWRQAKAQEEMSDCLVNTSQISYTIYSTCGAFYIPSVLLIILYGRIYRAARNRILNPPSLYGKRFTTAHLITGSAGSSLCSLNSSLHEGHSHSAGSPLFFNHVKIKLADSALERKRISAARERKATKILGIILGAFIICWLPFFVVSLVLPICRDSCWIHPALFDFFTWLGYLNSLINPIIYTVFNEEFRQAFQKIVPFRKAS

Molecule: SR142948
- agonist activity at NTSR2 neurotensin receptors [1]: agonists

Molecule: COc1cccc(OC)c1-c1cc(C(=O)NC2(C(=O)O)C3CC4CC(C3)CC2C4)nn1-c1ccnc2cc(Cl)ccc12 (centres unmarked) [SR48692]
- agonist activity at NTSR2 neurotensin receptors [1]: agonists

Molecule: β-arrestin2-TEV fusion (from UniProt P32121 1-409) (natural protein)
- fold response above baseline [2]: 184 fold

Molecule: COC(=O)[C@@H]1C[C@H](OC(=O)CSC#N)C(=O)[C@H]2[C@@]1(C)CC[C@H]1C(=O)O[C@H](c3ccoc3)C[C@]21C [RB64]
- activity in the TANGO assay at MRGPRX2 (MRGPRX2 [3]): significant activity

Molecule: CN1CC[C@]23CCCC[C@H]2[C@H]1Cc1ccc(O)cc13 [levorphan]
- activity in the TANGO assay at MRGPRX2 (MRGPRX2 [3]): showed activity

Molecule: CC(C)[C@H]1CC[C@H](C(=O)N[C@H](Cc2ccccc2)C(=O)O)CC1 [Nateglinide, nateglinide]
- activity when cAMP was measured at MRGPRX4 (MRGPRX4 [4]): exceedingly modest activity at high concentrations
- increase in luminescence over basal levels (MRGPRX4 orphan GPCR): 45 fold
- inhibition of the cAMP response to isoproterenol (MRGPRX4 [5]): inability
- activity when cAMP was measured at MRGPRX2 (MRGPRX2 [6]): inactive
- selectivity among the 91 targets tested ([7]; NCC-1 screen): apparently selective
- activity when cAMP was measured at MRGPRX1 (MRGPRX1 [8]): inactive
- activity when cAMP was measured at MRGPRX3 (MRGPRX3): inactive
- calcium mobilization response (MRGPRX4 [9]): concentration-dependent responses

Molecule: CC(C)C[C@H](NC(=O)[C@@H](O)[C@H](N)Cc1ccccc1)C(=O)O [bestatin]
- number of targets with > 2-fold increase in luminescence ([7]; of 91 targets tested): 59
- percent of targets with > 2-fold increase in luminescence ([7]; of 91 targets tested): 65%

Molecule: COC(=O)C[C@](O)(CCCC(C)(C)O)C(=O)O[C@@H]1C(OC)=C[C@]23CCCN2CCc2cc4c(cc2[C@H]13)OCO4 [homoharringtonine]
- number of targets with greater than 2-fold reduction in luminescence ([7]; of 91 targets tested): 58
- percent of targets with greater than 2-fold reduction in luminescence ([7]; of 91 targets tested): 64%

Molecule: CN1CCN(C2=Nc3cc(Cl)ccc3Nc3ccccc32)CC1 [clozapine]
- effect of pre-exposure on responses to the agonist LSD (HTR1D serotonin receptor): little or no effect
- effect of pre-exposure on responses to the agonist LSD (HTR1A serotonin receptor): little or no effect

Molecule: CN1CCC(=C2c3ccccc3C=Cc3ccccc32)CC1 [cyproheptadine]
- activity in the TANGO assay at MRGPRX2 (MRGPRX2 [3]): showed activity

Molecule: CNCCC(Oc1ccc(C(F)(F)F)cc1)c1ccccc1 (centres unmarked) [Fluoxetine, fluoxetine]
- agonist activity at SSTR3 in follow-up assays ([10]; follow-up assays (data not shown)): not confirmed
- agonist activity at the SSTR3 somatostatin receptor ([10]; initial PRESTO-TANGO screen): modest agonist activity

Molecule: COc1ccc2c(c1)[C@]13CCCC[C@@H]1[C@H](C2)N(C)CC3 [dextromethorphan]
- activity in the TANGO assay at MRGPRX2 (MRGPRX2 [3]): showed activity
- concentration-dependent activity at MRGPRX2 by PI hydrolysis (MRGPRX2 [11]): confirmed

Molecule: Oc1ccc(/C=C/c2cc(O)cc(O)c2)cc1 [resveratrol]
- number of targets with greater than 2-fold reduction in luminescence ([7]; of 91 targets tested): 70
- percent of targets with greater than 2-fold reduction in luminescence ([7]; of 91 targets tested): 77%

Molecule: C[C@@H]1CN([C@H]2CC[C@](C#N)(c3ccc(F)cc3)CC2)CC[C@]1(C(=O)O)c1ccccc1 [levocabastine]
- antagonism of SR48692- or SR142948-induced arrestin recruitment responses ([1]; NTSR2-transfected cells, pre-incubation before agonist): antagonists

Molecule: CC(C)[C@@H](CN1CC[C@@](C)(c2cccc(O)c2)[C@@H](C)C1)NC(=O)[C@H]1Cc2ccc(O)cc2CN1 [JDTic]
- activity in the TANGO assay at MRGPRX2 (MRGPRX2 [3]): significant activity

Molecule: CCN(CC)C(=O)[C@@H]1C=C2c3cccc4[nH]cc(c34)C[C@H]2N(C)C1 [LSD, lysergic acid diethylamide]
- activity at the D4 dopamine receptor (DRD4 dopamine receptor): displayed activity
- activity at the D5 dopamine receptor (DRD5 dopamine receptor): displayed activity
- number of tested targets with activity [12]: 15

Molecule: CN1CCC(=C2c3ccccc3CCc3sccc32)CC1 [pizotyline]
- activity in the TANGO assay at MRGPRX2 (MRGPRX2 [3]): showed activity

Molecule: CN1CCC(=C2c3ccccc3CC(=O)c3sccc32)CC1 [ketotifen]
- activity in the TANGO assay at MRGPRX2 (MRGPRX2 [3]): showed activity

Molecule: BAM8-22
- calcium mobilization response (MRGPRX1 [13]): concentration-dependent responses

B1: CX3CL1: ligand of the CX3CR1 chemokine receptor (protein)
chain: QHHGVTKCNITCSKMTSKIPVALLIHYQQNQASCGKRAIILETRQHRLFCADPKEQWVKDAMQHLDRQAAALTRNGGTFEKQIGEVKPRTTPAAGGMDESVVLEPEATGESSSLEPTPSSQEAQRALGTSPELPTGVTGSSGTRLPPTPKAQDGGPVGTELFRVPPVSTAATWQSSAPHQPGPSLWAEAKTSEAPSTQDPSTQASTASSPAPEENAPSEGQRVWGQGQSPRPENSLEREEMGPVPAHTDAFQDWGPGSMAHVSVVPVSSEGTPSREPVASGSWTPKAEEPIHATMDPQRLGVLITPVPDAQAATRRQAVGLLAFLGLLFCLGVAMFTYQSLQGCPRKMAGEMAEGLRYIPRSCGSNSYVLVPV
- EC50 [14]: 340 pM
